ChEMBL document CHEMBL1148755, “Structural analogues of smoothened intracellular loops as potent inhibitors of Hedgehog pathway and cancer cell growth” (J Med Chem, 2007)
Activity calls are given as the source filed them. The calls are words filed in the database; no cut-off is given here. Peptide text beside a SMILES is read from it. * marks the point of attachment. Palmitoyl = CCCCCCCCCCCCCCCC(=O)*

Legend:
SK-MEL-2 = assay: Growth inhibition of SK-Mel2 melanoma cells after 48 hrs by MTT assay; assay type: functional, cell-based, Homo sapiens; settings: Homo sapiens, SK-MEL-2, 48 h
In short: (§1)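 Cells seeded at 200-400 per well in DMEM with 10% FBS and left to attach for 24 h. The next day, inhibitor in medium at 2× was added in an equal volume, and cells were incubated 48 h in a CO2 incubator. Reference plates were read at time of addition for T0 density. MTT staining was read as absorbance at 544 nm and compared with untreated control cells.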

MCF7 = assay: Growth inhibition of breast cancer MCF7 cells after 48 hrs by MTT assay; assay type: functional, cell-based; settings: Homo sapiens; in short: as §1

| SMILES | IC50 (SK-MEL-2) | Activity (MCF7) |
| --- | --- | --- |
| CCCCCCCCCCCCCCCC(=O)N[C@@H](CC(C)C)C(=O)N[C@H](C(=O)N[C@@H](Cc1ccc(O)cc1)C(=O)N[C@@H](C)C(=O)N[C@@H](Cc1c[nH]c2ccccc12)C(=O)N[C@@H](Cc1cnc[nH]1)C(=O)N[C@H](C(=O)N[C@@H](CO)C(=O)N[C@@H](Cc1ccccc1)C(=O)N[C@@H](CCCCN)C(=O)N[C@@H](C)C(=O)N[C@@H](CC(C)C)C(=O)NCC(=O)N[C@H](C(=O)N[C@H](C(=O)N[C@@H](Cc1ccc(O)cc1)C(=O)N[C@@H](CCC(N)=O)C(=O)N1CCC[C@H]1C(=O)N[C@@H](CC(C)C)C(=O)N[C@@H](CO)C(=O)NCC(=O)N[C@@H](CCCCN)C(=O)N[C@@H](Cc1ccc(O)cc1)C(=O)N[C@@H](CO)C(=O)N[C@@H](Cc1ccc(O)cc1)C(=O)O)[C@@H](C)O)[C@@H](C)O)[C@@H](C)O)[C@@H](C)O (Palmitoyl-LTYAWHTSFKALGTTYQPLSGKYSY-OH) | 450 nM | Active |
| CCCCCCCCCCCCCCCC(=O)N[C@@H](CCCNC(=N)N)C(=O)NCC(=O)N[C@H](C(=O)N[C@@H](CCSC)C(=O)N[C@H](C(=O)N[C@@H](CC(C)C)C(=O)N[C@@H](Cc1ccccc1)C(=O)N[C@@H](CO)C(=O)N[C@H](C(=O)N[C@@H](CCCCN)C(=O)N[C@@H](CO)C(=O)N[C@@H](CC(N)=O)C(=O)N[C@@H](Cc1c[nH]cn1)C(=O)N1CCC[C@H]1C(=O)NCC(=O)N[C@@H](CC(C)C)C(=O)N[C@@H](CC(C)C)C(=O)N[C@@H](CO)C(=O)N[C@@H](CCC(=O)O)C(=O)N[C@@H](CCCCN)C(=O)N[C@@H](C)C(=O)N[C@@H](C)C(=O)N[C@@H](CO)C(=O)N[C@@H](CCCCN)C(=O)N[C@H](C(=O)N[C@@H](CC(N)=O)C(=O)N[C@@H](CCC(=O)O)C(=O)N[C@H](C(=O)N[C@@H](CCSC)C(=O)N[C@@H](CC(C)C)C(=O)O)[C@@H](C)O)[C@@H](C)CC)[C@@H](C)CC)[C@@H](C)O)C(C)C (Palmitoyl-RGVMTLFSIKSNHPGLLSEKAASKINETML-OH) | 640 nM | Active |
| CCCCCCCCCCCCCCCC(=O)N[C@H](C(=O)N[C@@H](Cc1ccccc1)C(=O)N[C@H](C(=O)N[C@@H](C)C(=O)N[C@@H](CC(=O)O)C(=O)N[C@@H](Cc1c[nH]c2ccccc12)C(=O)N[C@@H](CCCNC(=N)N)C(=O)N[C@@H](CC(N)=O)C(=O)N[C@@H](CO)C(=O)N[C@@H](CC(N)=O)C(=O)N[C@@H](CCCNC(=N)N)C(=O)N[C@@H](Cc1ccc(O)cc1)C(=O)O)C(C)C)[C@@H](C)O (Palmitoyl-TFVADWRNSNRY-OH) | – | Active |
